Measurements gathered from unrelated publications.
Compare with care: the assays were run in different laboratories.
Read-out: cell growth or viability

| SMILES | cell line | test | conditions | CC50 [µM] |
| --- | --- | --- | --- | --- |
| Cc1cc(C)cc([C@@H]2C[C@H]2C(=O)NC(C(=O)NC2CC2)c2ccc(C)c(C)c2)c1 (stereo partly drawn) | BHK-21 | MTT | 24 h | ~10 |
| Nc1ccc(-c2ccc(Nc3cc(S(=O)(=O)O)c(N)c4c3C(=O)c3ccccc3C4=O)cc2)c(S(=O)(=O)O)c1 | BHK-21 | MTT | 42 h | 177 |
| O=C(Nc1ncc([N+](=O)[O-])s1)c1cc(Cl)ccc1Cl | BHK-21 | MTT | – | > 100 |
| C=CC(=O)Nc1cccc(-c2snc3cc(-c4ccc(N)c(OC)c4)cnc23)c1 | Vero | resazurin | – | 21 |
| Cc1cc(N)c2cc(NC(=O)Nc3ccc4nc(C)cc(N)c4c3)ccc2n1 | BHK-21 | MTT | 42 h | 49 |
| OCCCCCCC1COOC2(CCCCCCCCCCC2)OOC1 | BHK-21 | WST-1 | 72 h | 3.4 |
| COc1cc(Nc2ccnc3ccc(Br)cc23)cc(OC)c1OC | Vero | resazurin | – | 28.6 |
| CC(=O)c1cccc(NC(=O)C(=O)[C@H](CC(C)C)NC(=O)[C@H](CC(C)C)NC(=O)[C@H](CC(C)C)NC(=O)OCc2ccccc2)c1 | Vero | ATP luminescence | 48 h | 17.7 |
| O=C(Nc1ncc([N+](=O)[O-])s1)c1ccco1 | BHK-21 | MTT | – | > 10 |
| C[C@H]1[C@H](OC(=O)CCC(=O)O)O[C@@H]2O[C@@]3(C)CC[C@H]4[C@H](C)CC[C@@H]1[C@@]24OO3 | Vero | WST-1 | 18 h | 29.2 |
| O=C(NCc1ccc(Cl)cc1)C1CC1c1ccccc1 (stereo not drawn) | BHK-21 | MTT | – | > 100 |
| Clc1ccc(CCC(Cn2ccnc2)Sc2c(Cl)cccc2Cl)cc1 (stereo not drawn) | Vero | WST-1 | 18 h | 34.9 |
